Results reported in ChEMBL document CHEMBL4346736, “Anti-proliferative activity and structure-activity relationship of honokiol derivatives” (Bioorg Med Chem, 2019).

What was measured:
[1] = Partition coefficient, log P of the compound; format: physicochemical; conditions: octanol/water
K562 [2] = assay: Antiproliferative activity against human K562 cells after 48 hrs by MTT assay; format: functional, cell-based; conditions: K562, 48 h
Procedure, shortened: (§1)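 Cells from the Institute of Cell Biology, CAS (Shanghai), grown in RPMI-1640 with 10% FBS and 100 U/mL penicillin-streptomycin at 37 °C under 5% CO2. Cells were exposed to compounds for 48 h, and viability was read by MTT (or MTS). IC50, the concentration giving 50% inhibition, was calculated by the Logit method. Data are representative of 3 independent experiments.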

A549 = assay: Antiproliferative activity against human A549 cells after 48 hrs by MTT assay; format: functional, cell-based; conditions: A549, 48 h; procedure, shortened: as §1
HepG2 [3] = assay: Antiproliferative activity against human HepG2 cells after 48 hrs by MTT assay; format: functional, cell-based; conditions: HepG2, 48 h; procedure, shortened: as §1
HepG2 [4] = assay: Antiproliferative activity against human HepG2 cells after 72 hrs by MTT assay; format: functional, cell-based; conditions: HepG2, 72 h
HCT-116 = assay: Antiproliferative activity against human HCT116 cells after 72 hrs by MTT assay; format: functional, cell-based; conditions: HCT-116, 72 h
NCI-H1975 = assay: Antiproliferative activity against human NCI-H1975 cells after 72 hrs by MTT assay; format: functional, cell-based; conditions: NCI-H1975, 72 h
HepG2 [5] = assay: Antiproliferative activity against human HepG2 cells; format: functional, cell-based; procedure, shortened: as §1
K562 [6] = assay: Antiproliferative activity against human K562 cells; format: functional, cell-based; procedure, shortened: as §1

SMILES | logP [1] | also measured
C/C=C/c1ccc(O)c(-c2cc(/C=C/C)ccc2O)c1 | 5.36 | 
C=CCc1cc(O)c(O)c(-c2cc(CC=C)cc(O)c2O)c1 | 3.76 | 
C=CCc1cccc(-c2cccc(CC=C)c2O)c1O | 4.75 | 
C=CCc1ccc(O)c(-c2ccc(OCC)c(CC=C)c2)c1 | 5.45 | 
C=CCc1ccc(OCC)c(-c2ccc(O)c(CC=C)c2)c1 | 5.66 | 
Oc1ccccc1-c1ccccc1O | 3.2 | 
C=CCc1ccc(O)c(-c2cccc(CC=C)c2O)c1 | 4.77 | 
C=CCc1cc(C(C)(C)c2ccc(O)c(CC=C)c2)ccc1O | 5.8 | 
C=CCc1cc(C2(c3ccc(O)c(CC=C)c3)CCCCC2)ccc1O | 6.97 | 
C=CCc1cc(C(=C(Cl)Cl)c2ccc(O)c(CC=C)c2)ccc1O | 6.17 | 
C=CCc1cc(C(c2ccc(O)c(CC=C)c2)c2ccccn2)ccc1O | 5.41 | 
C=CCc1cc(/C(CC)=C(\CC)c2ccc(O)c(CC=C)c2)ccc1O | 6.74 | 
C=CCc1cc(-c2ccc(O)c(CC=C)c2)ccc1O | 5.21 | 
C=CCc1cc(Cc2ccc(O)c(CC=C)c2)ccc1O | 5.38 | 
CCCc1ccc(O)c(-c2cc(CCC)ccc2O)c1 | 5.76 | 
CCCc1ccc(O)c(-c2ccc(O)c(CCC)c2)c1 | 5.97 | IC50 (K562 [2]): 18.2 µM; IC50 (A549): 30.4 µM; IC50 (HepG2 [3]): 30.8 µM
COc1ccc(-c2cc(/C=C/C=O)ccc2O)cc1/C=C/C=O | 4.34 | 
C=CCc1ccc(O)c(-c2ccc(O)c(CC(O)CO)c2)c1 (stereo unspecified) | 3.08 | IC50 (K562 [2]): 100 µM; IC50 (A549): 90.4 µM; IC50 (HepG2 [3]): 25.3 µM
C=CCc1ccc(O)c(-c2ccc(O)c(CC(O)COC)c2)c1 (stereo unspecified) | 3.7 | IC50 (HepG2 [4]): > 40 µM; IC50 (HCT-116): > 40 µM; IC50 (NCI-H1975): > 40 µM
C=CCc1cc(CN2CCOCC2)c(O)c(-c2cc(CC=C)c(O)c(CN3CCOCC3)c2)c1 | 3.95 | IC50 (HepG2 [5]): > 40 µM; IC50 (K562 [6]): > 40 µM
O=Cc1ccc(O)c(-c2ccc(O)c(CC3CO3)c2)c1 (stereo unspecified) | 3.16 | IC50 (HepG2 [4]): > 40 µM; IC50 (HCT-116): > 40 µM; IC50 (NCI-H1975): > 40 µM
C=CCc1cc(CN2CCC(O)CC2)c(O)c(-c2cc(CC=C)c(O)c(CN3CCC(O)CC3)c2)c1 | 2.31 | IC50 (HepG2 [5]): > 40 µM; IC50 (K562 [6]): 25.5 µM
C=CCc1ccc(O)c(-c2ccc3oc(C)cc3c2)c1 | 4.79 | IC50 (K562 [2]): 67.9 µM; IC50 (A549): 71.5 µM; IC50 (HepG2 [3]): 107 µM
C=CCc1cc(NC(=O)CCl)c(O)c(-c2cc(CC=C)c(O)c(NC(=O)CCl)c2)c1 | 4.22 | IC50 (K562 [2]): 21.6 µM; IC50 (A549): 29.3 µM; IC50 (HepG2 [3]): 19.1 µM
CCCc1ccc(O)c(-c2ccc3oc(C)cc3c2)c1 | 5.27 | IC50 (K562 [2]): 73.9 µM; IC50 (A549): 61.9 µM; IC50 (HepG2 [3]): 88.3 µM
C=CCc1cc(CN2CCSCC2)c(O)c(-c2cc(CC=C)c(O)c(CN3CCSCC3)c2)c1 | 5.03 | IC50 (HepG2 [5]): > 40 µM; IC50 (K562 [6]): > 40 µM

The next lines start with results.

logP [1] | SMILES | also measured
5 | C=CCc1cc(C=O)c(OC)c(-c2ccc(O)c(CC=C)c2)c1 | 
5.07 | C=CCc1cc(C=O)c(OC)c(-c2ccc(OC)c(CC=C)c2)c1 | 
5.82 | C=CCc1cc(C=O)c(OCC)c(-c2ccc(OCC)c(CC=C)c2)c1 | 
4.27 | C=CCc1cc(CO)c(O)c(-c2ccc(O)c(CC=C)c2)c1 | 
3.33 | C=CCc1cc(CO)c(O)c(-c2cc(CO)c(O)c(CC=C)c2)c1 | 
5.35 | C=CCc1ccc(OC)c(-c2cc(CC=C)ccc2OC)c1 | 
5.81 | C=CCc1cc(Br)c(O)c(-c2ccc(OC)c(CC=C)c2)c1 | 
7.61 | C=CCc1cc(-c2ccc(OC)c(CC=C)c2)c(O)c(-c2ccc(OC)c(CC=C)c2)c1 | 
5.28 | C=CCc1cc(-c2ccc(OC)c(CC=C)c2)ccc1O | 
5.05 | C=CCc1cc(-c2cccc(CC=C)c2O)ccc1OC | 
4.98 | C=CCc1cc(-c2cccc(CC=C)c2O)ccc1O | 
6.67 | C=CCc1cc(/C=N\C2CCCCC2)c(O)c(-c2ccc(O)c(CC=C)c2)c1 | 
7.22 | C=CCc1cc(/C=N\CCCCCC)c(O)c(-c2ccc(O)c(CC=C)c2)c1 | 
